In ChEMBL document CHEMBL1949521, “Discovery of CC-930, an orally active anti-fibrotic JNK inhibitor” (Bioorg Med Chem Lett, 2012):
Values belong to the molecule of their own block, whether it stands above or below them.

Key:
[1] = target: Mitogen-activated protein kinase 8 (Homo sapiens, UniProt P45983); test: Inhibition of hexa-His-tagged JNK1 expressed in baculoviral system using GST-tagged c-Jun as substrate preincubated for 15 mins prior ATP addition measured after 60 mins by scintillation counting
Sequence of Mitogen-activated protein kinase 8 (P45983 whole entry): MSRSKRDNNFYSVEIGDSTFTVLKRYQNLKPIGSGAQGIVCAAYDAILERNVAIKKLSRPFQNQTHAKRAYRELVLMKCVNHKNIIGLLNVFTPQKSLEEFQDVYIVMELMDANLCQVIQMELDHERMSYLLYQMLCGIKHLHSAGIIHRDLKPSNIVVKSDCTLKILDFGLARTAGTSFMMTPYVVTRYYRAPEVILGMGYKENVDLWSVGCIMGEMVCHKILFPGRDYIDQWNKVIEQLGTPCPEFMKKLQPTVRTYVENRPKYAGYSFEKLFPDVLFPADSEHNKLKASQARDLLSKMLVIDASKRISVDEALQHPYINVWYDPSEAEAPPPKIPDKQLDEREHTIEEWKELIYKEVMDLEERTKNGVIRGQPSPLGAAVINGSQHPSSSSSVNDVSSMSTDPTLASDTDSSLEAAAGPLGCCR

[2] = target: c-Jun N-terminal kinase, JNK (Homo sapiens, UniProt P45983+P53779+P45984); test: Inhibition of JNK-mediated GST tagged c-Jun phosphorylation in human Jurkat T cells compound treated for 30 mins prior anisomycin stimulation measured after 40 mins by fluorescence spectrophotometry; type: cell-based
[3] = target: Mitogen-activated protein kinase 14 (Homo sapiens, UniProt Q16539); test: Inhibition of p38alpha using myelin basic protein as substrate preincubated for 15 mins prior ATP addition measured after 60 mins by scintillation counting
Sequence of Mitogen-activated protein kinase 14 (Q16539 whole entry): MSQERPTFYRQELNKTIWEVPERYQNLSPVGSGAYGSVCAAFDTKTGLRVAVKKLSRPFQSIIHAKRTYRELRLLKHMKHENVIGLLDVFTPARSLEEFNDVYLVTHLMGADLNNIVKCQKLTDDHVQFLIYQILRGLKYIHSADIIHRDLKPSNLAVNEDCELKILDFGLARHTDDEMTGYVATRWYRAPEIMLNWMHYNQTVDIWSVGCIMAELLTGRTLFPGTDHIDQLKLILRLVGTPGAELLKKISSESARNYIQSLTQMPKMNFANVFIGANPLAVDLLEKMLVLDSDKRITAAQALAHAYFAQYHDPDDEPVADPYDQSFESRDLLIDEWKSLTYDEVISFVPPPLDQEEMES

[4] = Cmax in cynomolgus monkey at 10 mg/kg, po; type: ADME, organism-based, Macaca fascicularis; parameters: dose 10 mg/kg, route oral; settings: in vivo
Outline: (§1)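 Oral dose of 10 mg/kg given as a suspension in aqueous 0.5% CMC/0.25% Tween 80. Plasma AUC, Cmax and Tmax were taken from the oral arm. Bioavailability was derived against the intravenous arm in the same species.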

[5] = Tmax in rat at 10 mg/kg, po; type: ADME, organism-based; parameters: dose 10 mg/kg, route oral; settings: in vivo; outline: as §1
[6] = AUC in rat at 10 mg/kg, po; type: ADME, organism-based; parameters: dose 10 mg/kg, route oral; settings: plasma; outline: as §1
[7] = AUC in rat at 2 mg/kg, iv; type: ADME, organism-based; parameters: dose 2 mg/kg, route intravenous; settings: plasma
Outline: (§2)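 Rats dosed intravenously at 2 mg/kg in a solution of 5% DMA and 30% PEG 400.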

[8] = Volume of distribution at steady state in cynomolgus monkey at 1 mg/kg, iv; type: ADME, organism-based, Macaca fascicularis; parameters: dose 1 mg/kg, route intravenous; settings: in vivo, read-out: Vdss
Outline: (§3)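 Intravenous dose of 1 mg/kg given to monkeys in a solution of 5% DMA and 95% isotonic citrate buffer (50 mM, pH 5.0).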

[9] = Mean residence time in cynomolgus monkey at 1 mg/kg, iv; type: ADME, organism-based, Macaca fascicularis; parameters: dose 1 mg/kg, route intravenous; settings: in vivo; outline: as §3
[10] = Mean residence time in rat at 2 mg/kg, iv; type: ADME, organism-based; parameters: dose 2 mg/kg, route intravenous; settings: in vivo; outline: as §2
[11] = Clearance in dog at 1 mg/kg, iv; type: ADME, organism-based, Canis lupus familiaris; parameters: dose 1 mg/kg, route intravenous; settings: in vivo
[12] = target: Mitogen-activated protein kinase 10 (Homo sapiens, UniProt P53779); test: Inhibition of hexa-His-tagged JNK3 expressed in baculoviral system using GST-tagged cJun as substrate preincubated for 15 mins prior ATP addition measured after 60 mins by scintillation counting
Sequence of Mitogen-activated protein kinase 10 (P53779 whole entry): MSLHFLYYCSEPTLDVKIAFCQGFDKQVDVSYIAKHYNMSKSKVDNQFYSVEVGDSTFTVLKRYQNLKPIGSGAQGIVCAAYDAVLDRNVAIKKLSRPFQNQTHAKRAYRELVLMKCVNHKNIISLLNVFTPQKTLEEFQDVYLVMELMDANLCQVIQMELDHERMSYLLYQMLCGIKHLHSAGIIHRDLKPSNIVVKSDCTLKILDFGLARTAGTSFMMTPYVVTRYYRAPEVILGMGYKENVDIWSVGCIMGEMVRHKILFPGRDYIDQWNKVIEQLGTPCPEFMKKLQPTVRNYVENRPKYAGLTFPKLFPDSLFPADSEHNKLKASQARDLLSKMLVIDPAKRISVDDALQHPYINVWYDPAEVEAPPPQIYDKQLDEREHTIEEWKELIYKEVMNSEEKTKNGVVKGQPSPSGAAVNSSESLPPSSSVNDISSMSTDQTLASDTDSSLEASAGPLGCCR

[13] = Volume of distribution at steady state in rat at 2 mg/kg, iv; type: ADME, organism-based; parameters: dose 2 mg/kg, route intravenous; settings: in vivo, read-out: Vdss; outline: as §2
[14] = Clearance in cynomolgus monkey at 1 mg/kg, iv; type: ADME, organism-based, Macaca fascicularis; parameters: dose 1 mg/kg, route intravenous; settings: in vivo; outline: as §3
[15] = Oral bioavailability in rat; type: ADME, organism-based; settings: in vivo
[16] = AUC in cynomolgus monkey at 10 mg/kg, po; type: ADME, organism-based, Macaca fascicularis; parameters: dose 10 mg/kg, route oral; settings: plasma; outline: as §1
[17] = AUC in dog at 10 mg/kg, po; type: ADME, organism-based, Canis lupus familiaris, Plasma; parameters: dose 10 mg/kg, route oral; settings: plasma; outline: as §1
[18] = Oral bioavailability in cynomolgus monkey at 10 mg/kg; type: ADME, organism-based, Macaca fascicularis; settings: in vivo; outline: as §1
[19] = Cmax in dog at 10 mg/kg, po; type: ADME, organism-based, Canis lupus familiaris; parameters: dose 10 mg/kg, route oral; settings: in vivo; outline: as §1
[20] = Tmax in cynomolgus monkey at 10 mg/kg, po; type: ADME, organism-based, Macaca fascicularis; parameters: dose 10 mg/kg, route oral; settings: in vivo; outline: as §1
[21] = Cmax in rat at 10 mg/kg, po; type: ADME, organism-based; parameters: dose 10 mg/kg, route oral; settings: in vivo; outline: as §1
[22] = Mean residence time in dog at 1 mg/kg, iv; type: ADME, organism-based, Canis lupus familiaris; parameters: dose 1 mg/kg, route intravenous; settings: in vivo
[23] = Tmax in dog at 10 mg/kg, po; type: ADME, organism-based, Canis lupus familiaris; parameters: dose 10 mg/kg, route oral; settings: in vivo; outline: as §1
[24] = target: Mitogen-activated protein kinase 9 (Homo sapiens, UniProt P45984); test: Inhibition of hexa-His-tagged JNK2 expressed in baculoviral system using GST-tagged cJun as substrate preincubated for 15 mins prior ATP addition measured after 60 mins by scintillation counting
Sequence of Mitogen-activated protein kinase 9 (P45984 whole entry): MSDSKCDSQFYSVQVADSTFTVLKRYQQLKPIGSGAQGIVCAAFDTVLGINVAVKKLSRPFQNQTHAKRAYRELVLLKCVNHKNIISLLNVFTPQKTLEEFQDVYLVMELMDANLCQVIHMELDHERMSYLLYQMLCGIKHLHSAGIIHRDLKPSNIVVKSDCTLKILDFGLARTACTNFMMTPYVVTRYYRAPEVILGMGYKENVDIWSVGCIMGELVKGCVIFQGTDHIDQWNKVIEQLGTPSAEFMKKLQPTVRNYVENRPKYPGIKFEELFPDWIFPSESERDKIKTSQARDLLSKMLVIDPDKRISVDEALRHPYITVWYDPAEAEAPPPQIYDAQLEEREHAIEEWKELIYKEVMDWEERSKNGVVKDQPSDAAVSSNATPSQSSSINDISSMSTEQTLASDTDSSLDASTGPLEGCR

[25] = AUC in cynomolgus monkey at 1 mg/kg, iv; type: ADME, organism-based, Macaca fascicularis; parameters: dose 1 mg/kg, route intravenous; settings: plasma; outline: as §3
[26] = Oral bioavailability in dog at 10 mg/kg; type: ADME, organism-based, Canis lupus familiaris; settings: in vivo; outline: as §1
[27] = Volume of distribution at steady state in dog at 1 mg/kg, iv; type: ADME, organism-based, Canis lupus familiaris; parameters: dose 1 mg/kg, route intravenous; settings: in vivo, read-out: Vdss
[28] = Oral bioavailability in rat at 10 mg/kg; type: ADME, organism-based; settings: in vivo; outline: as §1
[29] = Clearance in rat at 2 mg/kg, iv; type: ADME, organism-based; parameters: dose 2 mg/kg, route intravenous; settings: in vivo; outline: as §2
[30] = AUC in dog at 1 mg/kg, iv; type: ADME, organism-based, Canis lupus familiaris, Plasma; parameters: dose 1 mg/kg, route intravenous; settings: plasma

Compound: CCO[C@H]1CC[C@H](Nc2ncc3nc(Nc4ccc(F)cc4F)n(C4CCOCC4)c3n2)CC1
- IC50 [1]: 540 nM
- IC50 [2]: 1600 nM
- IC50 [3]: > 3000 nM

Compound: O[C@H]1CC[C@H](Nc2ncc3nc(Nc4c(F)cc(F)cc4F)n([C@@H]4CCOC4)c3n2)CC1
- IC50 [3]: > 3000 nM

Compound: CC(C)(O)[C@H]1CC[C@@H](c2ncc3nc(Nc4ccc(F)cc4F)n(C4CCOCC4)c3n2)C1
- IC50 [1]: 1300 nM
- IC50 [2]: 1700 nM
- IC50 [3]: > 3000 nM

Compound: C[C@]1(O)CC[C@H](Nc2ncc3nc(Nc4ccc(F)cc4F)n(C4CCOCC4)c3n2)CC1
- IC50 [1]: 1200 nM
- IC50 [2]: 2500 nM
- IC50 [3]: > 3000 nM

Continued, values first:

- IC50 [1]: 880 nM
- IC50 [3]: 860 nM
Compound: CS(=O)(=O)N[C@H]1CC[C@H](Nc2ncc3nc(Nc4ccc(F)cc4F)n(C4CCOCC4)c3n2)CC1

- Cmax [4]: 11000 nM
- Tmax [5]: 42 min
- AUC [6]: 2.9 µM·h
- AUC [7]: 1.8 µM·h
- Vd [8]: 0.8 L/kg
- MRT [9]: 108 min
- MRT [10]: 66 min
- clearance [11]: 24 mL/min/kg
- IC50 [12]: 7 nM
- Vd [13]: 2.5 L/kg
- clearance [14]: 7.1 mL/min/kg
- bioavailability [15]: 33%
- AUC [16]: 23 µM·h
- IC50 [1]: 51 nM
- IC50 [2]: 91 nM
- AUC [17]: 3.3 µM·h
- bioavailability [18]: 48%
- Cmax [19]: 860 nM
- Tmax [20]: 49.8 min
- Cmax [21]: 1200 nM
- IC50 [3]: 4200 nM
- MRT [22]: 60 min
- Tmax [23]: 40.2 min
- IC50 [24]: 10 nM
- AUC [25]: 4.7 µM·h
- bioavailability [26]: 24%
- Vd [27]: 1.4 L/kg
- bioavailability [28]: 33%
- clearance [29]: 39 mL/min/kg
- AUC [30]: 1.4 µM·h
Compound: CNC(=O)[C@H]1CC[C@H](Nc2ncc3nc(Nc4c(F)cc(F)cc4F)n([C@H]4CCOC4)c3n2)CC1

- IC50 [1]: 170 nM
- IC50 [2]: 1800 nM
- IC50 [3]: 290 nM
Compound: CC(C)(O)[C@H]1CC[C@H](Nc2ncc3nc(Nc4ccc(F)cc4F)n(C4CCCC4)c3n2)CC1

- AUC [6]: 12 µM·h
- bioavailability [15]: 70%
- IC50 [1]: 390 nM
- IC50 [2]: 860 nM
- IC50 [3]: 2700 nM
- clearance [29]: 21 mL/min/kg
Compound: O[C@H]1CC[C@H](Nc2ncc3nc(Nc4ccc(F)cc4F)n(C4CCOCC4)c3n2)CC1
